# Source: paper PMC2863310 (Pigment cell & melanoma research, 2009)
# Residues, ends and D or L forms follow the SMILES beside them. *: point of attachment. Cbz = O=C(OCc1ccccc1)*
# Columns and labels:
# [1] = system: VEGF; experiment: VEGF secretion from SW1 melanoma cells; assay type: cell-based, mouse; conditions: 10 h, ELISA
# [2] = system: UACC903 melanoma tumors; experiment: UACC903 melanoma xenograft in nude mice; assay type: in vivo, mouse
# Procedure, shortened: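 UACC903 cells (1 × 10^6 in 100 µl PBS) are injected s.c. into the flank of 4-week-old male nude mice. From 1 week, test compound (2, 5 or 10 mg/kg; 0.1% DMSO final) is given i.p. twice weekly for 4 weeks, with tumors measured twice weekly. Harvested tumors: Z-fix, IHC for HIF-1α/pERK (HRP polymer, DAB, hematoxylin), TUNEL (peroxidase kit), and pERK/total ERK immunoblots.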
# [3] = biological target: T1, GST-Siah2 (Mus musculus, UniProt Q06986); experiment: Meso Scale electro-chemiluminescent Siah2 self-ubiquitination assay; assay type: biochemical
# T1 sequence (Q06986 1-325): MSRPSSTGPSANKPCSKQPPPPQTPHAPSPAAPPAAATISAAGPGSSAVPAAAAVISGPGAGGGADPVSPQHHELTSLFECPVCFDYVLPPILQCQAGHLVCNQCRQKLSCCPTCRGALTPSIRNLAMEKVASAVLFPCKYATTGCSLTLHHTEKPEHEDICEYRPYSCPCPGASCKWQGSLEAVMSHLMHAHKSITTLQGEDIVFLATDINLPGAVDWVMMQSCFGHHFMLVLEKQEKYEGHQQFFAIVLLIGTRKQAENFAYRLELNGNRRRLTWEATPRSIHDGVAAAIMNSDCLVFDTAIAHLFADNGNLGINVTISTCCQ
# Procedure, shortened: (§1)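 Electrochemiluminescent format. GST-Siah2 or GST-RNF5 (5 pM final) is adsorbed onto glutathione-coated wells. Test compound is added in 100% DMSO. Reaction is started with a pre-charged ubiquitin-E1-E2 mix and runs 1 h at room temperature, then is stopped by Tris-buffered washes. SULFO-Tag antibody to ubiquitinated proteins is added and the signal is read. Library tested at 100 µM; hits confirmed by dose-response curves.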
# [4] = system: PHD3; experiment: PHD3 level and half-life; assay type: cell-based, mouse
# Procedure, shortened: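 Immortalized MEFs are kept in 10% FBS with 0.1 mM non-essential amino acids and 0.2 mM 2-mercaptoethanol. Cells get test compound (25 µM), with or without 5 mM N-acetyl L-cysteine. PHD3 is blotted after 1% O2, 5 h; Spry2 under normoxia; HIF-1α in nuclear extracts. β-actin/lamin A are loading controls. For half-life, cycloheximide (20 µg/ml) is added after 5 h hypoxia and cells are harvested over time.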
# [5] = system: SPRY2; experiment: Spry2 expression in 293T cells transfected with Myc-Spry2 and HA-Siah2; assay type: cell-based; conditions: 5 h
# [6] = biological target: T2, GST-RNF5 (Homo sapiens, UniProt Q99942); experiment: In vitro ubiquitination assay, Western blot with anti-ubiquitin; assay type: biochemical; conditions: 100 µM
# Procedure, shortened: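 Bacterially expressed GST-RNF5 was purified on glutathione resin. The reaction buffer was 50 mM Tris-HCl pH 8.0, 5 mM MgCl2, 0.5 mM DTT and 2 mM NaF, with HA-ubiquitin (2 µg), 2 mM ATP, E1 (50 ng) and purified His-UbcH5b E2 (250 ng). Test compound was present at 100 µM, and reactions ran 45 min at 37°C.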
# [7] = system: HIF-1α; experiment: HIF-1α protein level in SW1 melanoma cells; assay type: cell-based; conditions: SW1 mouse melanoma cells, hypoxia 1% O2, 5 h
# [8] = biological target: T1, GST-Siah2; experiment: In vitro ubiquitination assay, Western blot with anti-ubiquitin; assay type: biochemical
# Procedure, shortened: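 GST-Siah2 (with GST-RNF5 and GST-Siah2 RING mutant in parallel), bacterially expressed, glutathione-purified. Reactions on glutathione beads in 50 mM Tris-HCl pH 8.0, 5 mM MgCl2, 0.5 mM DTT, 2 mM NaF, with HA-ubiquitin (2 µg), 2 mM ATP, E1 (50 ng) and His-UbcH5b (250 ng), 45 min, 37°C, with shaking. Test compound at 100 µM or a concentration series. Read-out: 8% SDS-PAGE, anti-ubiquitin blot; anti-GST for input.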
# [9] = biological target: T3, Siah2 (Mus musculus, UniProt Q06986); experiment: In vivo auto-ubiquitination of Siah2 in 293T cells; assay type: cell-based; conditions: MEN 25 µM or MG132 40 µM, 6 h
# T3 sequence (Q06986 1-325): T1 sequence (Q06986 1-325)
# Procedure, shortened: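 293T cells (DMEM, 10% BS) were co-transfected with Flag-Siah2 with or without HA-ubiquitin and treated 24 h later. Cells were lysed in 2% SDS/TBS at 95°C for 10 min, diluted ninefold in 1% Triton X-100/2 mM EDTA, sonicated, precleared with protein G and clarified. Anti-Flag immunoprecipitation used 2 mg protein overnight at 4°C. After stringent washes, 8% SDS-PAGE was blotted with anti-HA and reprobed with anti-Flag.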
# [10] = system: UACC903 melanoma cells; experiment: Spry2 and pERK levels in UACC903 melanoma cells; assay type: cell-based, human; conditions: 5 h
# Procedure, shortened: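 UACC903 human melanoma cells are treated 5 h with a concentration series of test compound. Blots are probed overnight at 4°C and detected with fluorescent secondary antibodies. Total ERK or β-actin serves as loading control.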
# [11] = system: HIF-1α; experiment: HIF-1α protein level in 293T cells; assay type: cell-based; conditions: hypoxia 1% O2, 5 h
# [12] = biological target: T2, GST-RNF5; experiment: Meso Scale electro-chemiluminescent RNF5 ubiquitination assay; assay type: biochemical
# Procedure, shortened: as §1
# [13] = biological target: T4, Siah1 (Mus musculus, UniProt P61092); experiment: Siah1 ubiquitin ligase activity; assay type: biochemical
# T4 sequence (P61092 1-282): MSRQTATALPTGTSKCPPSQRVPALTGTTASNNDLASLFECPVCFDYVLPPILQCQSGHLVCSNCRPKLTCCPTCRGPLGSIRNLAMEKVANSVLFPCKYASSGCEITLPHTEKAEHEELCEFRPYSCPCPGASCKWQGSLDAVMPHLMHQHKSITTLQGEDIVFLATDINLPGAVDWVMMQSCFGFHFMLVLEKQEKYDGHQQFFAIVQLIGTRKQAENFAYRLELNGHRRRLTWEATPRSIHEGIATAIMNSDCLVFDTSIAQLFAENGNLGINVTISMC
# [14] = system: Human Microvascular Endothelial Cells (HMVEC); experiment: HMVEC tube formation with conditioned medium of treated SW1 cells; assay type: cell-based; conditions: medium from SW1 cells treated 10 h under hypoxia; read after 16 h
# [15] = biological target: T3, Siah2; experiment: Siah steady-state levels in transfected 293T cells; assay type: cell-based
# Procedure, shortened: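 293T cells (DMEM, 10% BS) were transiently transfected with HA-Siah2 or Flag-Siah1a (1 µg) by calcium phosphate or Lipofectamine. They were treated 24 h later with test compound at several concentrations, with DMSO as control. Lysates were immunoblotted for the tag with β-actin as loading control, using fluorescent secondary antibodies and infrared scanning.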
# [16] = biological target: T1, GST-Siah2; experiment: In vitro protein-binding assay of GST-Siah2 with PHYL or Spry2
# Procedure, shortened: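 GST-Siah2 was affinity-purified onto glutathione-Sepharose 4B beads. Spry2 and PHYL were made by coupled in vitro transcription/translation in reticulocyte lysate with [35S]-methionine and mixed with the GST fusion on glutathione beads. Bound protein was resolved on 12% SDS-PAGE and detected by autoradiography.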
# [17] = system: SW1 melanoma cells; experiment: Semi-quantitative RT-PCR of HIF-1α and VEGF transcripts; assay type: cell-based, mouse
# T2 sequence (Q99942 whole entry): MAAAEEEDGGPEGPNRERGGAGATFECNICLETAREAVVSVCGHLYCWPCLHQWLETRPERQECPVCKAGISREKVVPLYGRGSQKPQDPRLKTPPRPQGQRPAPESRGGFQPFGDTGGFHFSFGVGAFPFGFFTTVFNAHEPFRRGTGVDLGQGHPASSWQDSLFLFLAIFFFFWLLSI
smiles,measurement,setting,value
"CC1=CC(=O)c2ccccc2C1=O [compound 1, menadione]",level of VEGF secreted,[1],proportionally reduced
same,pERK levels in tumors,[2]; IHC and immunoblot of xenograft tumors,effectively reduced the levels of pERK
same,HIF-1α expression in tumors,[2]; IHC of xenograft tumors,lower levels of HIF-1α expression
same,degree of apoptosis in tumors (TUNEL),[2]; xenograft tumors,found to be higher
same,IC50,[3],20 µM
same,"stabilization of PHD3 or Spry2, effect on HIF-1α, in presence of ROS scavenger","[4]; MEF cells, 25 µM with 5 mM N-acetyl cysteine",not affected
same,steady state levels of endogenous PHD3,"[4]; MEF cells, hypoxia 1% O2, 5 h, increasing concentrations",corresponding increase in the steady state levels of endogenous PHD3
same,increase of PHD3 or Spry2 expression in Siah KO cells,"[4]; Siah2 KO and Siah2/Siah1a DKO MEF, 25 µM",attenuated in the Siah2 KO and completely abolished in the Siah2/1a DKO cells
same,Siah2-dependent decrease in SPRY2 expression,[5],attenuated Siah2-dependent decrease in SPRY2 expression
same,RNF5 self-ubiquitination in vitro,[6],did not reduce RNF5 self-ubiquitination activity
same,HIF-1α expression,[7],effectively reduced the level of HIF-1α expression
same,Siah2 auto-ubiquitination in vitro,"[8]; 100 µM, new lots of compounds, Western blot",strongest degree of Siah2 inhibition
same,"Siah2 auto-ubiquitination in vitro, dose dependence","[8]; GST-Siah2 on glutathione beads, increasing concentrations",attenuated in a dose-dependent manner
same,Siah2 ubiquitination in vivo,[9],effectively inhibits Siah2 ubiquitination in vivo
same,ERK activity / phosphorylation,[10],ERK activity was decreased
same,SPRY2 level,[10],increase in SPRY2 level
same,HIF-1α expression,[11],reduced the expression of HIF-1α in a dose-dependent manner
same,IC50,[12],> 100 µM
same,Siah1 ubiquitin ligase activity,[13],attenuated Siah1 ubiquitin ligase activity
same,tube formation of HMVEC cells,[14],dose-dependent decrease in tube formation
same,steady-state levels of Siah2 / Siah1a,[15],increase the steady-state levels of Siah2
same,association of Siah2 with PHYL or Spry2,[16],without affecting the association with PHYL or Spry2
same,level of HIF-1α transcripts,[17],did not alter the level of HIF-1α transcripts
same,transcription of VEGF,[17],"inhibited the transcription of the HIF-1α target gene, VEGF"
CC(C)C[C@@H](C=O)NC(=O)[C@H](CC(C)C)NC(=O)[C@H](CC(C)C)NC(=O)OCc1ccccc1 [MG132] (Cbz-Leu-Leu-Leu-aldehyde),Siah2 ubiquitination in vivo,[9],increased the ubiquitinated and unubiquitinated forms of Siah2
